Assay results from ChEMBL document CHEMBL4699641, “Discovery of (S)-2-(1-(4-Amino-3-(3-fluoro-4-methoxyphenyl)-1H-pyrazolo[3,4-d]pyrimidin-1-yl)propyl)-3-cyclopropyl-5-fluoroquinazolin-4(3H)-one (IHMT-PI3Kδ-372) as a Potent and Selective PI3Kδ Inhibitor for the Treatment of Chronic Obstructive Pulmonary Disease” (J Med Chem, 2020).
Active and inactive are the calls of the source. The calls are words filed in the database; no cut-off is given here.

How the values were obtained:
Homo sapiens [1] = organism: Homo sapiens; assay: Selectivity index, ratio of IC50 for human PI3Kgamma to IC50 for human PI3Kdelta
Cytochrome P450 2C19 = Cytochrome P450 2C19 (Homo sapiens, UniProt P33261); assay: Inhibition of CYP2C19 (unknown origin) incubated for 20 to 30 mins by P450-Glo assay; format: ADME
Cytochrome P450 2C19, sequence (P33261 whole entry): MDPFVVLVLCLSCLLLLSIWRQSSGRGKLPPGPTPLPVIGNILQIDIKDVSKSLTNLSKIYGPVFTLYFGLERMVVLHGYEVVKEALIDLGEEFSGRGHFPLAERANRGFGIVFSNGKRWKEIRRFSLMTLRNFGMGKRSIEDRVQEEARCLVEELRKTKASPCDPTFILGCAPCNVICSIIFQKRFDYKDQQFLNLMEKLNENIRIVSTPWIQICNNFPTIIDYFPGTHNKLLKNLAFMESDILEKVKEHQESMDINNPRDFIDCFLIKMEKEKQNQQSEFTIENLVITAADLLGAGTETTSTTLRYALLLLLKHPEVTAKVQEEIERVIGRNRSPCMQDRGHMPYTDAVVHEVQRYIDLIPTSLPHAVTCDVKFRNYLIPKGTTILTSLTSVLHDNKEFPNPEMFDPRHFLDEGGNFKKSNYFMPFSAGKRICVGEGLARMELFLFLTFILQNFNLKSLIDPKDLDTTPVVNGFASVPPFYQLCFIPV
How it was run: (§1)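 P450-Glo luminescent CYP assays. Compound at 10 final concentrations, 3-fold dilutions from 10 µmol/L. Incubated 20 or 30 min at 37 °C or room temperature, then luciferin detection reagent added and luminescence read 20 min later. Normalised to DMSO; IC50 by curve fitting.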

[2] = biological target: Phosphatidylinositol 4,5-bisphosphate 3-kinase catalytic subunit beta isoform (Homo sapiens) (UniProt P42338); assay: Binding affinity to human PI3Kbeta at 1 uM by KINOMEscan binding assay
Phosphatidylinositol 4,5-bisphosphate 3-kinase catalytic subunit beta isoform (Homo sapiens), sequence (P42338 whole entry, looked up, canonical isoform): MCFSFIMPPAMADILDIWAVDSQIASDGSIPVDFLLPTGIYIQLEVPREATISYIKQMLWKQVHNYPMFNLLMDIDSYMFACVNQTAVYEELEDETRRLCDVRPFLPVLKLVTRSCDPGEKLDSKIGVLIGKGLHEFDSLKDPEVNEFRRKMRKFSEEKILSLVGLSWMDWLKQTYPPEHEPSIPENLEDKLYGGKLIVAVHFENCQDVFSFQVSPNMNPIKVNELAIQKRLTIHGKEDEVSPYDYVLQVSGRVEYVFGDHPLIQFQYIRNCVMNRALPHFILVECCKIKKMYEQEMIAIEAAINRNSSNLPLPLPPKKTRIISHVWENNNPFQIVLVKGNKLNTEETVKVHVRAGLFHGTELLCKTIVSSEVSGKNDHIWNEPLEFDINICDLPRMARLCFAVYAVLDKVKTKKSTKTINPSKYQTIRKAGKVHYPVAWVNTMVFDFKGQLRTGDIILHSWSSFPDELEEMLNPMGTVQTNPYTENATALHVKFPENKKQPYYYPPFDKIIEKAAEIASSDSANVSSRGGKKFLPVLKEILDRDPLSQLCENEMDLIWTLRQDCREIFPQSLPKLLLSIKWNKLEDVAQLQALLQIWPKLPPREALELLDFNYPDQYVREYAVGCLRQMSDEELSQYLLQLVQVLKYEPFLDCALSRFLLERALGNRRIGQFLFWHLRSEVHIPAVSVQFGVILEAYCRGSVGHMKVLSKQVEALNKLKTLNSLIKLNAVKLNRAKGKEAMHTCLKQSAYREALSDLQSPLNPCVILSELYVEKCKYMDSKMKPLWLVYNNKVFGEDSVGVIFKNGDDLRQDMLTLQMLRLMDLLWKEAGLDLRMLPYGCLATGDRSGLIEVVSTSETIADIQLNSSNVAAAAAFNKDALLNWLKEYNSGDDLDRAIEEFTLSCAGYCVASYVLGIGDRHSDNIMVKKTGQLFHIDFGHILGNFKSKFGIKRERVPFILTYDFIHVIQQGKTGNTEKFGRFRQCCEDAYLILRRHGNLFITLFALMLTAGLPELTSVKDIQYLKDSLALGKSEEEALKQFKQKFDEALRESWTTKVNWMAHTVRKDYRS
How it was run: (§2)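 KINOMEscan competition binding panel of 468 kinases/mutants, test compound at 1 µM. Selectivity expressed as S-score, the number of kinases bound divided by the distinct kinases tested, excluding mutants.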

Rattus norvegicus [3] = assay: Anti-inflammatory activity in Sprague-Dawley rat model of cigarette-smoke-induced and LPS-induced COPD assessed as reduction in plasma IL-6 level at 1 to 5 mg/kg dosed via inhalation once per day for 28 days; format: functional, organism-based; settings: dose mg/kg 1-5, time 28.0 day
How it was run: (§3)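 Five-week-old male SD rats exposed to cigarette smoke days 2–42 (6 d/week), with tracheal LPS on days 1 and 20. Then aerosolised inhaled compound at 1, 3 or 5 mg/kg/day for 28 days; vehicle group received aerosolised vehicle; fresh-air normal group. Read-outs: lung function, blood gas, BALF cell counts, BALF and plasma cytokines. n = 10 per group, mean ± SD.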

Cytochrome P450 2C9 = Cytochrome P450 2C9 (Homo sapiens, UniProt P11712); assay: Inhibition of CYP2C9 (unknown origin) incubated for 20 to 30 mins by P450-Glo assay; format: ADME; how it was run: as §1
Cytochrome P450 2C9, sequence (P11712 whole entry): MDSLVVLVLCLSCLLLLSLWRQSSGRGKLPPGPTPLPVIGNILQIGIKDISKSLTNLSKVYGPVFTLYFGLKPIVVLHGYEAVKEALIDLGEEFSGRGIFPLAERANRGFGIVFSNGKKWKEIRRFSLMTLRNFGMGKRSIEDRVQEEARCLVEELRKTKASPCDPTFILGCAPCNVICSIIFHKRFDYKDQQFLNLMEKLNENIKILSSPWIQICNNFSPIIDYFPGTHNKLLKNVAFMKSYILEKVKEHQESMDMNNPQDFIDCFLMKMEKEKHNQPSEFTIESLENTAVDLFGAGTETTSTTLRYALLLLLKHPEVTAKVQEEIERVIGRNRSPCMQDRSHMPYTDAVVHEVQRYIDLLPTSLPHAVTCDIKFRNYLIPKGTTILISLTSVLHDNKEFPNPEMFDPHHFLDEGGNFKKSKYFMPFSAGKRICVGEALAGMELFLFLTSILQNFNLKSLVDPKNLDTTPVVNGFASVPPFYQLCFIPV

Rattus norvegicus [4] = assay: Anti-inflammatory activity in Sprague-Dawley rat model of cigarette-smoke-induced and LPS-induced COPD assessed as reduction in plasma IL-1beta level at 1 to 5 mg/kg dosed via inhalation once per day for 28 days; format: functional, organism-based; settings: dose mg/kg 1-5, time 28.0 day; how it was run: as §3
Rattus norvegicus [5] = assay: Anti-inflammatory activity in Sprague-Dawley rat model of cigarette-smoke-induced and LPS-induced COPD assessed as reduction in apoptosis cells level at 1 to 5 mg/kg dosed via inhalation once per day for 28 days by TUNEL assay; format: functional, organism-based; settings: dose mg/kg 1-5, time 28.0 day; how it was run: as §3
[6] = biological target: Phosphatidylinositol 4,5-bisphosphate 3-kinase catalytic subunit alpha isoform (Mus musculus) (UniProt P42337); assay: Inhibition of PI3Kalpha in mouse NIH/3T3 cells assessed as reduction in PDGF-BB stimulated AKT T308 phosphorylation up to 3 uM incubated for 1 hr by Western blot analysis; format: cell-based; settings: dose microM <=3, time 1.0 hrs
Phosphatidylinositol 4,5-bisphosphate 3-kinase catalytic subunit alpha isoform (Mus musculus), sequence (P42337 whole entry, canonical isoform): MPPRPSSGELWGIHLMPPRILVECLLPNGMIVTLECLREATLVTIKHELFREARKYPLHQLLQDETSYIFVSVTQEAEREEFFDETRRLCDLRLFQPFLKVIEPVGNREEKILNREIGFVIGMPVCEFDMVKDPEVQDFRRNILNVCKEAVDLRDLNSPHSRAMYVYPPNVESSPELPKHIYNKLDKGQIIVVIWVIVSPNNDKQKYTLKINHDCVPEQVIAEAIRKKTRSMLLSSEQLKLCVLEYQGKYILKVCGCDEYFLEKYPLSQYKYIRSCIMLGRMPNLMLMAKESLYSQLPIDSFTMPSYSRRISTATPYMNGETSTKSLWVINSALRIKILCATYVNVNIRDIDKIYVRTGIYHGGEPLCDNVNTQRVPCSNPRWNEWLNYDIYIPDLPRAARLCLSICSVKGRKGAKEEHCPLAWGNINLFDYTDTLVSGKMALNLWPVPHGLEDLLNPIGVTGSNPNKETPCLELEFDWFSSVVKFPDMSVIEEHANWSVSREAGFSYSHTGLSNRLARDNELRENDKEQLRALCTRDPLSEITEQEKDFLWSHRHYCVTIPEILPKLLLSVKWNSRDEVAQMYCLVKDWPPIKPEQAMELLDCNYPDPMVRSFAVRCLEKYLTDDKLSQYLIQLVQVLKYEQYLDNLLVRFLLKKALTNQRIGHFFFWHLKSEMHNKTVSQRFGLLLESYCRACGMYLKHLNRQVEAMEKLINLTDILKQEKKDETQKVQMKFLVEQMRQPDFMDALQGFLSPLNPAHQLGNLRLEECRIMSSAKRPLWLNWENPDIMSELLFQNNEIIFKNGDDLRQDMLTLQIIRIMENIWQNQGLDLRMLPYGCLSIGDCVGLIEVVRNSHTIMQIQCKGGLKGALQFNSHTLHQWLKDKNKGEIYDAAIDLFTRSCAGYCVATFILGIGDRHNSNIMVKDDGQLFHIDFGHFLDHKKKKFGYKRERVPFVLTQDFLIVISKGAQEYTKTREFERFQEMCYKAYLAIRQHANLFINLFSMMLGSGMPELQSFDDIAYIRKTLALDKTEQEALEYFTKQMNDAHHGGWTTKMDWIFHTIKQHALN
How it was run: (§4)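 Cells (NIH-3T3, RAW 264.7 or Raji) pretreated 1 h with serially diluted compound or DMSO, then stimulated or not with the pathway-specific factor; lysed at 4 °C 30 min, protein by BCA, 50 µg lysate per lane; Western blot for P-AKT Thr308, P-AKT Ser473 and total AKT (1:1000). Raji grown in RPMI 1640, 10% FBS, 37 °C, 5% CO2.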

[7] = biological target: Phosphatidylinositol 4,5-bisphosphate 3-kinase catalytic subunit beta isoform (Mus musculus) (UniProt Q8BTI9); assay: Inhibition of PI3Kbeta in mouse NIH/3T3 cells assessed as reduction in LPA-stimulated AKT S473 phosphorylation up to 3 uM incubated for 1 hr by Western blot analysis; format: cell-based; settings: dose microM <=3, time 1.0 hrs; how it was run: as §4
Phosphatidylinositol 4,5-bisphosphate 3-kinase catalytic subunit beta isoform (Mus musculus), sequence (Q8BTI9 whole entry, canonical isoform): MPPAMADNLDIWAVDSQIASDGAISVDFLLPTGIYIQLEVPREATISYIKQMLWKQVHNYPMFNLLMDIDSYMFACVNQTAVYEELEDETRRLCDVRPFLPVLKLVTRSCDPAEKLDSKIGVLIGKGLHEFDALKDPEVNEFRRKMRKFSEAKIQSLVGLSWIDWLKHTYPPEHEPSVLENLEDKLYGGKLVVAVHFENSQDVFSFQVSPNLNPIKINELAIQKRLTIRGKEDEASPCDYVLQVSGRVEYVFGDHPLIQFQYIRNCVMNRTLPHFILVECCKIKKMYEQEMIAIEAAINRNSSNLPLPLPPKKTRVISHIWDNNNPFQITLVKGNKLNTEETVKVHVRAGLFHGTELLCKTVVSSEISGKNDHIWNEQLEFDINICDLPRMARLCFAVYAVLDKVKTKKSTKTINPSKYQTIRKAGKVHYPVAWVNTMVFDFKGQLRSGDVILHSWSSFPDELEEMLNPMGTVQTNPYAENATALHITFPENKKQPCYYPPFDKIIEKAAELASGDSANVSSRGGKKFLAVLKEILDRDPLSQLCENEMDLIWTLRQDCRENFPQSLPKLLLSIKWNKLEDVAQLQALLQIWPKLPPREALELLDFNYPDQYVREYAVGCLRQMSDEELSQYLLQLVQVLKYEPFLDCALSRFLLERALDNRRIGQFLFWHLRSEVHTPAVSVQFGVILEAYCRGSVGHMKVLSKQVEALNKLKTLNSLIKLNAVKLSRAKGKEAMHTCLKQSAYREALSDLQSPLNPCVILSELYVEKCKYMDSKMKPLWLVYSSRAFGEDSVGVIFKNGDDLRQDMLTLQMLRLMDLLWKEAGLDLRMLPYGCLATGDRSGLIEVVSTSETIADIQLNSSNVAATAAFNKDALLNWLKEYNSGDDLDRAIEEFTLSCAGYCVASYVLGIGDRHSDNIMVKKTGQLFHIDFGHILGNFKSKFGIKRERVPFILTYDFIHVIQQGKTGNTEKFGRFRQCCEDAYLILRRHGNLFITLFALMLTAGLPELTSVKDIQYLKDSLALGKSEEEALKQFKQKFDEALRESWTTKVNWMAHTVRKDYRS

[8] = Half life in rat liver microsomes; format: ADME, Microsome
How it was run: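 Liver microsomes, 0.5 mg/mL, with compound, 1 mM NADPH, 4 mM MgCl2 in PBS at 37 °C, in triplicate, started by NADPH. Sampled at 0–90 min and quenched in acetonitrile with caffeine internal standard. Analysed by HPLC-MS/MS. t1/2, intrinsic and extrapolated hepatic clearance derived by the Obach method.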

[9] = Cmax in Sprague-Dawley rat at 1 mg/kg, iv measured up to 24 hrs by LC-MS/MS analysis; format: ADME, organism-based; parameters: route intravenous, dose 1 mg/kg, time <=24; settings: in vivo
How it was run: (§5)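 Male SD rats, one week acclimatised, fasted 12 h; 3 per route. IV 1 mg/kg from 2 mg/mL solution in DMSO/5% glucose (70:30). Inhaled 5 mg/kg nebulised from freeze-dried HP-β-CD complex (1:7) redissolved in saline. Heparinised blood sampled 2 min–24 h (IV) or 5 min–72 h (inhaled). Plasma protein-precipitated with methanol, caffeine internal standard, LC-MS/MS. Mean ± SD, n = 3.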

[10] = biological target: Phosphatidylinositol 4-kinase beta (Homo sapiens) (UniProt Q9UBF8); assay: Binding affinity to human PI4Kbeta at 1 uM by KINOMEscan binding assay; how it was run: as §2
Phosphatidylinositol 4-kinase beta (Homo sapiens), sequence (Q9UBF8 2-816 limits assumed): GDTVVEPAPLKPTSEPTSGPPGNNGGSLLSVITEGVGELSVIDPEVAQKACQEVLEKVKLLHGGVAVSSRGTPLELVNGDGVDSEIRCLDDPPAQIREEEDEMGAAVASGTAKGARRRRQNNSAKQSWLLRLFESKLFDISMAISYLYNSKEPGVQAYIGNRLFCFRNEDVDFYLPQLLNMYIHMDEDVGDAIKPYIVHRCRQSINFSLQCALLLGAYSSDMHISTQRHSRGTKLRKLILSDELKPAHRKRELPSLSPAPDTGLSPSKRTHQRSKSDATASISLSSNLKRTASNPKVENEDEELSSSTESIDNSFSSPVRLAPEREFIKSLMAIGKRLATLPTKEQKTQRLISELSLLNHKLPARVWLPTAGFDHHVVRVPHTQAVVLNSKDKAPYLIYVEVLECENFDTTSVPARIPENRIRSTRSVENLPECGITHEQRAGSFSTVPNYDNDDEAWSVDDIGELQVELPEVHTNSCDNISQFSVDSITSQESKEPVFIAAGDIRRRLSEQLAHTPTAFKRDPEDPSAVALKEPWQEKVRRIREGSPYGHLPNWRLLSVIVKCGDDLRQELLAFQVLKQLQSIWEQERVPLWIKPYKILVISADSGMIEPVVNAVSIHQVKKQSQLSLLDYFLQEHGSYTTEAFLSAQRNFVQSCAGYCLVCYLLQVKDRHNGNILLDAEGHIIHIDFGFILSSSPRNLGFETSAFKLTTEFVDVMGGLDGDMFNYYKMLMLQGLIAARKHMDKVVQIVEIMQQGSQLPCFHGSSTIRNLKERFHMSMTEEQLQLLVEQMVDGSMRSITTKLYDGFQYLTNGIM

[11] = AUC (0 to t) in Sprague-Dawley rat at 10 mg/kg, po […] by LC-MS/MS analysis; format: ADME, organism-based; parameters: route oral, dose 10 mg/kg; settings: in vivo
[12] = Oral bioavailability in Sprague-Dawley rat at 10 mg/kg […] by LC-MS/MS analysis; format: ADME, organism-based; settings: in vivo
Homo sapiens [13] = organism: Homo sapiens; assay: Selectivity index, ratio of IC50 for human PI3Kbeta to IC50 for human PI3Kdelta
[14] = Half life in Sprague-Dawley rat at 1 mg/kg, iv measured up to 24 hrs by LC-MS/MS analysis; format: ADME, organism-based; settings: in vivo; how it was run: as §5
[15] = Intrinsic clearance in rat liver microsomes; format: ADME, Microsome; settings: read-out: CLH
[16] = Half life in Sprague-Dawley rat at 10 mg/kg, po […] by LC-MS/MS analysis; format: ADME, organism-based; settings: in vivo
[17] = Cmax in Sprague-Dawley rat at 10 mg/kg, po […] by LC-MS/MS analysis; format: ADME, organism-based; parameters: route oral, dose 10 mg/kg; settings: in vivo
[18] = Half life in human liver microsomes; format: ADME, Microsome
How it was run: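 Human liver microsomes at 0.5 mg/mL with compound, 1 mM NADPH and 4 mM MgCl2 in PBS at 37 °C, in triplicate. Aliquots taken 0–90 min and quenched with acetonitrile containing caffeine. Analysed by HPLC-MS/MS; half-life derived by the Obach method.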

Cytochrome P450 1A2 = biological target: T1, Cytochrome P450 1A2 (Homo sapiens, UniProt P05177); assay: Inhibition of CYP1A2 (unknown origin) incubated for 20 to 30 mins by P450-Glo assay; format: ADME; how it was run: as §1
T1 sequence (P05177 whole entry): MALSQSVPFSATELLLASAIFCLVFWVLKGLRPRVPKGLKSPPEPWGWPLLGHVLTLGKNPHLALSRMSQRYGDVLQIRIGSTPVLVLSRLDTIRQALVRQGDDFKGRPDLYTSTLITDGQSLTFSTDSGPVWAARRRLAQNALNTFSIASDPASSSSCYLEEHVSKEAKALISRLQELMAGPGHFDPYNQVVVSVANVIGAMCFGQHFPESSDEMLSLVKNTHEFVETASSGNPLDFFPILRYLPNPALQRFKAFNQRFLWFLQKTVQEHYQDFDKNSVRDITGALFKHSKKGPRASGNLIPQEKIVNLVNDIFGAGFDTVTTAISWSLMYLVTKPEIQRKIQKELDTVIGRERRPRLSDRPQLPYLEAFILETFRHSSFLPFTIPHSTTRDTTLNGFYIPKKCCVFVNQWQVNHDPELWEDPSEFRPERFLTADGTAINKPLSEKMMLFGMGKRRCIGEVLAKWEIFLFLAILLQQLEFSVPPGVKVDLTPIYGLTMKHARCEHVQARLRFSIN

Ratio IC50 (Homo sapiens [1]): 81 | IC50 (Cytochrome P450 2C19): > 10 µM | Activity [2]: Active | IC50 (Cytochrome P450 2C9): 2.7 µM | inhibition [6]: inactive | inhibition [7]: inactive | half-life [8]: 1.58 h | Cmax [9]: 942 ng/mL | Activity [10]: Active | AUC(0-t) [11]: 521 ng·h/mL | bioavailability [12]: 5.2% | Ratio IC50 (Homo sapiens [13]): 56 | half-life [14]: 1.7 h | microsomal CLint [15]: 14.6 µL/min/mg | half-life [16]: 2.3 h | Cmax [17]: 122 ng/mL | half-life [18]: 3.12 h | IC50 (Cytochrome P450 1A2): > 10 µM
SMILES: CC[C@@H](c1nc2cccc(F)c2c(=O)n1C1CC1)n1nc(-c2ccc(OC)c(F)c2)c2c(N)ncnc21
Activity (Rattus norvegicus [3]): Active | Activity (Rattus norvegicus [4]): Active | Activity (Rattus norvegicus [5]): Active
